From PMC10676332 (Drugs in R&D, 2023)
Where two headings read alike, the source gives them in different places.

What was measured:
HCC78 cells = details: cited from earlier work
Caco-2 = Caco-2 permeability assay; format: in vitro ADME; details: Caco-2, concentrations 2.00 to 50.0 µM
[1] = single 160 mg dose, fasted, cited from earlier work
Safety assessment = format: in vivo, human
Summary of the method: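 Randomized crossover in healthy adults (fasted-fed or fed-fasted, 14-day washout). A TEAE counted any AE absent before dosing, or pre-existing and worsening in intensity or frequency after dosing. AEs graded; serious AEs and discontinuations recorded. Analysis set: every subject receiving at least one dose.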

ALK = details: preclinical data; cited from earlier work
[2] = cited from earlier work
[3] = format: in vivo, human; details: 160 mg single oral dose
Summary of the method: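 Healthy adults randomized 1:1 to fasted-fed or fed-fasted sequence, 14-day washout; ≥10-h overnight fast pre-dose, no drinking 1 h before to 2 h after, fasting 4 h post-dose. Plasma sampled pre-dose to 168 h, spun 1700g, 2–8 °C, 10 min, kept −70 °C; validated LC-MS/MS; non-compartmental parameters. Ln-transformed Cmax/AUC in linear mixed model; fed/fasted GMR with 90% CI, limits 0.80–1.25.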

[4] = system: ROS1 wild-type and G2032R mutant xenograft models; details: cited from earlier work
[5] = biological target: wild-type and mutant ROS1; details: preclinical data; cited from earlier work
In vitro solubility = format: physicochemical
[6] = Metabolism in human liver microsomes; format: in vitro ADME
[7] = system: BaF3 cells expressing ROS1 fusion wild-type and resistance mutants; details: cited from earlier work
ALK-positive NSCLC = details: cited from earlier work; for Objective response rate (ORR): phase I; for IRC-assessed ORR: phase II
[8] = oral administration with food vs fasted; cited from earlier work
[9] = 160 mg single dose, fed (high-fat meal)
[10] = oral 20–210 mg/day, ALK-positive NSCLC patients

Cc1cc(Nc2ncc(Cl)c(Nc3ccccc3S(=O)(=O)C(C)C)n2)c2c(c1C1CCN(C)CC1)C[C@@H](C)O2 [SAF-189s]
Inhibition of cell proliferation (HCC78 cells): potent inhibition | Drug efflux (Caco-2): evidence of drug efflux | Permeability (Caco-2): low permeability | AUC0-∞, geometric mean (CV%) ([1]; nine patients): 1970 (30.0) ng·h/mL | Cmax, geometric mean (CV%) ([1]; nine patients): 41.9 (27.0) ng/mL | t½, geometric mean (CV%) ([1]; nine patients): 39.3 (25.6) h | Median tmax ([1]; patients): 3.0 h | Incidence of TEAEs (Safety assessment; 160 mg single dose, fasted): 54.2% | Incidence of gastrointestinal disorders (Safety assessment; 160 mg single dose, fasted): 41.7% | Incidence of headache (Safety assessment; 160 mg single dose, fasted): 12.5% | Serious AEs (Safety assessment; 160 mg single dose, fasted and fed): no serious AEs were reported | Incidence of TEAEs (Safety assessment; [9]): 29.2% | Incidence of gastrointestinal disorders (Safety assessment; [9]): 4.2% | Incidence of headache (Safety assessment; [9]): 0.0% | Discontinuation of the study due to an AE (Safety assessment; 160 mg single dose, Grade 1 vomiting): Only one volunteer | Tolerability (Safety assessment; single doses of 160 mg, healthy volunteers): generally well tolerated | IC50 against ALK kinase activity (ALK): sub-nanomolar to nanomolar | BCS class ([2]; low solubility and low gastrointestinal permeability): class IV | Effect of high-fat meal on the PK profile ([3]; fed vs fasted): minimal effect | Geometric mean ratio: fed/fasted, AUC0-t ([3]; n = 23): 105.1% | Geometric mean ratio: fed/fasted, AUC0-∞ ([3]; n = 23): 105.5% | Geometric mean ratio: fed/fasted, Cmax ([3]; n = 23): 109.1% | Growth of xenograft models [4]: inhibited growth | IC50 against wild-type and mutant ROS1 kinase activity [5]: sub-nanomolar to nanomolar | Solubility (In vitro solubility; 0.1 mol/L hydrochloric acid, in vitro): slightly soluble | Solubility (In vitro solubility; pH 6.8, in vitro): poor solubility | Main metabolizing enzyme [6]: mainly metabolized by cytochrome P450 3A4 (CYP3A4) | Inhibition of cell proliferation [7]: potent inhibition | Anti-tumor efficacy (ALK-positive NSCLC; [10]): promising anti-tumor efficacy | Intracranial activity (ALK-positive NSCLC; [10]): had intracranial activity | Tolerability (ALK-positive NSCLC; oral 20–210 mg/day, fasted state, ALK-positive NSCLC patients): well tolerated | Objective response rate (ORR) (ALK-positive NSCLC; ALK inhibitor-naive subgroup (8/11)): 72.7% | Objective response rate (ORR) (ALK-positive NSCLC; all patients (28/45), oral 20–210 mg/day, fasted): 62.2% | Objective response rate (ORR) (ALK-positive NSCLC; brain metastases subgroup (17/27)): 63.0% | IRC-assessed ORR (ALK-positive NSCLC; ALK inhibitor-naive patients (95/104)): 91.3% | IRC-assessed ORR (ALK-positive NSCLC; all patients (116/150)): 77.3% | IRC-assessed ORR (ALK-positive NSCLC; brain metastases subgroup (50/71)): 70.4% | IRC-assessed ORR (ALK-positive NSCLC; crizotinib-pretreated group (17/26)): 65.4% | Tolerability of single doses (ALK-positive NSCLC; single doses of 160 mg, most AEs Grade 1 or 2): generally well tolerated

CCc1cc2c(cc1N1CCC(N3CCOCC3)CC1)C(C)(C)c1[nH]c3cc(C#N)ccc3c1C2=O [alectinib]
BCS class ([2]; approved ALK and ROS1 TKIs): BCS class IV

COc1cc(N2CCC(N3CCN(C)CC3)CC2)ccc1Nc1ncc(Cl)c(Nc2ccccc2P(C)(C)=O)n1 [brigatinib]
BCS class ([2]; approved ALK and ROS1 TKIs): BCS class I

Cc1cc(Nc2ncc(Cl)c(Nc3ccccc3S(=O)(=O)C(C)C)n2)c(OC(C)C)cc1C1CCNCC1 [ceritinib]
BCS class ([2]; approved ALK and ROS1 TKIs): BCS class IV | Effect of food on drug exposure / PK [8]: improved exposure | Effect of food on safety [8]: improved exposure and safety with food

C[C@@H](Oc1cc(-c2cnn(C3CCNCC3)c2)cnc1N)c1c(Cl)ccc(F)c1Cl [crizotinib]
BCS class ([2]; approved ALK and ROS1 TKIs): BCS class IV

CN1CCN(c2ccc(C(=O)Nc3n[nH]c4ccc(Cc5cc(F)cc(F)c5)cc34)c(NC3CCOCC3)c2)CC1 [entrectinib]
BCS class ([2]; approved ALK and ROS1 TKIs): BCS class II

C[C@H]1Oc2cc(cnc2N)-c2c(nn(C)c2C#N)CN(C)C(=O)c2ccc(F)cc21 [lorlatinib]
BCS class ([2]; approved ALK and ROS1 TKIs): BCS class IV
